High-throughput results: PubChem, Johns Hopkins Ion Channel Center
TRPC4 agonist: activators of mouse TRPC4 channel. HEK293 TRPC4beta/mu-opioid, Fluo4 calcium fluorescence; active compounds read high. B-score at 10 µM. 310,000 tested, 0.49% active. AID 2237;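 active means B-score above 5 SD of library B-scores, and initial fluorescence ratio not above library mean plus 5 SD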;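 further: positive B-score marks a calcium rise read as TRPC4 activation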
Target sequence (Q9QUQ5 whole entry, looked up): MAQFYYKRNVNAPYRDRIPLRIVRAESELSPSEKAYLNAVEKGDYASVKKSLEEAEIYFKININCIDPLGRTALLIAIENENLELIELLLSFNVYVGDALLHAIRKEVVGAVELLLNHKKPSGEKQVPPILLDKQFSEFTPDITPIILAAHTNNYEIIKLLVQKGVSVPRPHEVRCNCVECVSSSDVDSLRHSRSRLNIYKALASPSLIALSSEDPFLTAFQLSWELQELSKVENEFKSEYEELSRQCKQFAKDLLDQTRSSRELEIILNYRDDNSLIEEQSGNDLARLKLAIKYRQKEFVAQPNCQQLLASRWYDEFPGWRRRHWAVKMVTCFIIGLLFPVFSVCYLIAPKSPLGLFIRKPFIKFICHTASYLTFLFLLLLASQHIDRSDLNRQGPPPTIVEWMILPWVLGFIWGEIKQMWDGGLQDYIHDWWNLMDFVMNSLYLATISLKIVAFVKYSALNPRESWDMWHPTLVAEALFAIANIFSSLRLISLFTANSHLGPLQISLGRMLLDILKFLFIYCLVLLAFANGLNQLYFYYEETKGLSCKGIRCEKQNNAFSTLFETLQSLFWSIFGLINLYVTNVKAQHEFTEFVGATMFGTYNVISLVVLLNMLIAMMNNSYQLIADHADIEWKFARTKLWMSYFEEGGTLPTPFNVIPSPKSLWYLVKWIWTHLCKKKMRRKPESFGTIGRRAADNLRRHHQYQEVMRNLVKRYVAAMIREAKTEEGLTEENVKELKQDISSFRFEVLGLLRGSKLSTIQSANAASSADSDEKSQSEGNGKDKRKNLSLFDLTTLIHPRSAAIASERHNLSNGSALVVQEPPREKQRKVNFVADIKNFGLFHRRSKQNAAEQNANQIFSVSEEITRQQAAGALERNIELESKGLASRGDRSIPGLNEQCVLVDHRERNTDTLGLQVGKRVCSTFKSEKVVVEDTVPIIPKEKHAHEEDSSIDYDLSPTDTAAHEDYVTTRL
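System: HEK293 cells stably co-expressing mouse TRPC4beta and mu-opioid receptor; Schedule: Fluo4 dye loading 45 min at room temperature, 110 s recording; Detection: Fluo4 fluorescence, kinetic; Evaluation: B-scored integrated calcium fluorescence ratio; Controls: buffer (low) and maximal DAMGO (high).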
TRPC4 inh: TRPC4 (mouse) channel inhibition. Q9QUQ5. HEK293 TRPC4beta/mu-opioid, DAMGO-evoked Fluo4 calcium flux; active compounds read low. B-score at 10 µM. 300,000 tested, 0.39% active. AID 2247;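 active means B-score over 3 SD under the library average, no early fluorescence shift, positive overall ratio signal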
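Assay system: HEK293 cells with stable TRPC4beta plus mu-opioid receptor expression; Probe or stimulus: DAMGO in two steps, submaximal then maximal; Dosing: single-point compound dosing; Measured by: Fluo4 calcium-dye fluorescence, kinetic read; Read-out basis: B score from integrated Fluo4 fluorescence ratio.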
Kir21 inh: blocks the mouse Kir2.1 inward-rectifier potassium channel. HEK293-Kir2.1, FluxOR thallium flux fluorescence; active compounds read low. B-score at 10 µM. P35561. 310,000 tested, 0.85% active;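 active means fluorescence ratio B-score at or below minus 3 SD of library scores, with starting-brightness B-score within 2 SD, cut at about -4.2 in these data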;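 further: channel flux triggered by added potassium and thallium sulfate stimulus; B-score of peak minus minimum fluorescence over baseline after thallium stimulus; more negative B-score means stronger Kir2.1 block with less thallium influx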
TRPC6 inhibitor: mouse TRPC6 channel inhibition; AID 2553; B-score at 10 µM; Q61143; 310,000 tested, 1.1% active; HEK293-TRPC6, membrane potential dye, ACh-evoked depolarization; active compounds read low;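 active means B-score under library mean minus 3 SD, initial fluorescence not abnormally high, positive integrated signal ratio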;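 further: B-score derived from integrated fluorescence ratio over the kinetic read; more negative B-score means stronger inhibition of depolarization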
TRPC4 potent: TRPC4 (mouse) allosteric potentiation; 310,000 tested, 0.42% active; B-score at 10 µM; HEK293 TRPC4beta/mu-opioid, DAMGO EC20, Fluo-4 Ca2+ flux; active compounds read high; Q9QUQ5;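 active means B-score of calcium response area above 5 SD of library B-scores, with initial fluorescence ratio within 5 SD of library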;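 further: B-score of integrated fluorescence ratio over time as area under calcium response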
TRPC6 act: mouse TRPC6 channel activation | 310,000 tested, 0.13% active | B-score at 10 µM | HEK293-TRPC6 membrane potential dye fluorescence; active compounds read high | AID 2550 | Q61143;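 active means B-score of the integrated fluorescence ratio above library mean plus 3 SD, and starting fluorescence ratio within library mean plus 5 SD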;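 further: higher score means more depolarization so channel activation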
TRPC4 sel inh 2: second selectivity test of TRPC6 inhibitors: effect on mouse TRPC4; HEK293 TRPC4/MOR, membrane potential dye fluorescence; channel activated by saturating DAMGO dose; shares compounds with TRPC6 inhibitor; inhibition, % at 10 µM; 920 tested, 42% active;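 active means compounds whose fluorescence signal differed from control wells by over 3 SD, either direction, in both duplicate plates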
TRPC4 spec: selectivity of TRPC6 inhibitors: effect on mouse TRPC4; shares compounds with TRPC6 inhibitor; HEK293 TRPC4/mu-opioid, membrane potential fluorescence; activity change, negative = inhibition, % at 10 µM; 920 tested, 61% active;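 active means rise or fall in signal beyond 3 SD of buffer-only wells in both replicate plates, either sign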;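 further: integrated kinetic ratio of fluorescence range over baseline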
HEK293 MPD ctr 2-1: second counter-screen for TRPC6 inhibitors: parental HEK293 cells; parental HEK293 membrane potential dye fluorescence; maximal acetylcholine challenge after compound addition; signal change vs control, % at 10 µM; 920 tested, 31% active; AID 2779; shares compounds with TRPC6 inhibitor;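 active means membrane potential signal moving either way by over 3 SD of the maximum-effect control, in both duplicate plates, meaning non-specific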
HEK293 MPD ctr-1: counter-screen for TRPC6 inhibitors: effect in parental HEK293 cells | AID 2780 | shares compounds with TRPC6 inhibitor | parental HEK293 membrane potential dye fluorescence | 920 tested, 60% active | membrane potential signal change, % at 10 µM;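 active means membrane potential signal shifting up or down by more than 3 SD of buffer-only wells, on both duplicate plates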
HEK293 MPD ctr-2: checks TRPC6 modulator effects in parental HEK293 cells; shares compounds with TRPC6 inhibitor; membrane potential dye fluorescence; membrane potential signal change, % at 10 µM; 2,400 tested, 51% active; AID 488924;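 active means membrane potential signal moves up or down beyond 5 SD from buffer-only wells, on both duplicate plates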
HEK293 MPD ctr 2-2: second check of TRPC6 modulator effects in parental HEK293 cells. 2,400 tested, 14% active. inhibition, % at 10 µM. shares compounds with TRPC6 inhibitor. AID 488926. membrane potential dye fluorescence; after compound, maximal acetylcholine stimulation;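 active means membrane potential signal drops by more than 5 SD from the mean control signal, in both duplicate plates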;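 further: plate controls were acetylcholine ECmax control wells for no effect and buffer only wells for full effect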
TRPC4 ctr mod: tests whether TRPC6 modulators also affect mouse TRPC4. shares compounds with TRPC6 inhibitor. HEK293 TRPC4/mu-opioid, membrane potential fluorescence. percent change from control (negative = decrease, positive = increase), % at 10 µM. 2,400 tested, 69% active. AID 488927;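 active means membrane potential signal moved up or down beyond 5 SD of buffer control wells, in both duplicate plates, actives on both sides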;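 further: plate controls were assay buffer wells for no effect and DAMGO maximal-effect wells for full effect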
TRPC4 ctr inh 2: second check of whether TRPC6 modulators also affect mouse TRPC4; 2,400 tested, 55% active; shares compounds with TRPC6 inhibitor; inhibition, % at 10 µM; HEK293 TRPC4/mu-opioid, membrane potential dye fluorescence; stimulated with maximal-effect DAMGO; AID 488928;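 active means drop in membrane potential signal beyond 5 SD of the control wells in both duplicate plates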;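 further: TRPC4 counter screen for TRPC6 hits run under conditions tuned for TRPC6 not TRPC4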
TRPC6 inh conf: confirmation of mouse TRPC6 inhibitors. inhibition, % at 10 µM. 3,300 tested, 43% active. HEK293-TRPC6, membrane potential dye, ACh-evoked depolarization. AID 488960. shares compounds with TRPC6 inhibitor;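 active means fluorescence ratio falls more than 5 SD below the full-stimulation control mean, in both duplicate runs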;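 further: integrated fluorescence ratio of peak minus minimum over baseline after agonist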
TRPC6 act conf: mouse TRPC6 activator confirmation. shares compounds with TRPC6 inhibitor. 2,800 tested, 11% active. activation, % at 10 µM. AID 488961. HEK293-TRPC6 membrane potential dye fluorescence, FDSS;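 active means ratio signal rise beyond 5 SD above unstimulated control wells' mean, seen in both duplicate runs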;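 further: plate controls were buffer EC0 wells for no effect and acetylcholine ECmax response for full effect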
The depositor's hits bear a star; i = inactive; / = no result given; + = active, no number; ! = a repeat was not active. Compounds with a hit are over-represented: about 2.9% of the library has one in this group of screens.

SMILES	TRPC4 agonist	TRPC4 inh	Kir21 inh	TRPC6 inhibitor	TRPC4 potent	TRPC6 act	HEK293 MPD ctr-2	HEK293 MPD ctr 2-2	TRPC4 ctr mod	TRPC4 ctr inh 2	TRPC6 inh conf	TRPC6 act conf	others
CCc1ccc(CNn2cnnc2SCC(=O)NC(C)(C)C)cc1	i	i	0	i	i	i	/	/	/	/	/	/
Cc1cc(=O)oc2cc(OCC(=O)NC3CC(C)(C)NC(C)(C)C3)c(Cl)cc12	i	i	1.3	i	i	i	/	/	/	/	/	/
CCC(C)(C)n1nnnc1C(c1ccc2ncccc2c1)N1CCCC(C)C1 (centres undefined)	i	i	-1.7	-7.2*	i	i	/	/	/	/	i	/	TRPC4 sel inh 2=i;TRPC4 spec=27%*;HEK293 MPD ctr 2-1=i;HEK293 MPD ctr-1=16%*
COC(=O)C1=C(C)NC(=O)NC1c1cn(-c2ccccc2)nc1-c1cccs1 (centres undefined)	i	i	-0.82	i	i	i	/	/	/	/	/	/
COc1ccc(CC(=O)N/N=C/c2ccc(-c3ccc(F)cc3)o2)cc1OC	i	i	1.6	i	i	i	/	/	/	/	/	/
Cc1cc(C)n(-c2nc(NCCN(C)C)c3c4c(sc3n2)COC(C)(C)C4)n1	i	i	-1.1	-5.4*	i	i	i	i	-13%*	44%*	i	i
Cc1nn(CCOc2ccccc2Cl)c(C)c1[N+](=O)[O-]	i	i	-0.39	i	i	i	/	/	/	/	/	/
Cc1cc(Cl)cc(C)c1OCCn1ccnc1	i	i	-3.1	i	i	i	/	/	/	/	/	/
OC(CCN1CCCCC1)(c1ccccc1)C1CCCCC1 (centres undefined)	i	i	-2.9	-5.2*	i	i	208%*	80%*	42%*	i	78%*	/
CCOc1c(Br)cc(CNCc2cccs2)cc1OC	i	i	-1.9	i	i	i	/	/	/	/	/	/
Cc1ccc(CN(C)C(=O)c2ccccc2Sc2ccccc2C#N)cc1	i	i	-1.2	-5.1*	i	i	104%*	i	22%*	i	62%*	/
Cc1ccc(N(C(=O)C2CCC(=O)N2)C2(C(=O)NC3CCCC3)CCCCC2)cc1 (centres undefined)	i	i	0.97	i	i	i	/	/	/	/	/	/
Cc1ccc(CCNC(=O)C2CCCN(S(=O)(=O)c3cccc4nsnc34)C2)cc1 (centres undefined)	i	i	-0.39	-6*	i	i	i	i	i	i	i	i
Cc1ccc(C)c(N2CCN(C(=O)c3ccc(CS(=O)(=O)c4ccccc4C)o3)CC2)c1	i	i	-0.41	-8.8*	i	i	/	/	/	/	i	i	TRPC4 sel inh 2=i;TRPC4 spec=i;HEK293 MPD ctr 2-1=i;HEK293 MPD ctr-1=i
COc1ccccc1CNC(=O)C1CC2Cn3c(nc4ccccc43)C2N1C (centres undefined)	i	i	-0.39	i	i	13*	i	i	i	i	i	i
CC(N)C12CC3CC(CC(C3)C1)C2 (centres undefined)	i	i	0.08	-5.4*!	i	i	i	i	i	30%*	i	i
O=C(Cn1cccc1C(=O)c1ccccc1)NCc1ccccc1Cl	i	i	0.96	-5.1*	i	i	i	i	i	i	i	i
CC(C)=CCc1c(O)cc2c(c1O)C(=O)CC(c1ccccc1)O2 (centres undefined)	i	i	0.33	i	i	i	/	/	/	/	/	/
Cc1c(NC(=O)c2cccc(F)c2)c(=O)n(-c2ccccc2)n1C	i	i	-0.7	i	i	i	/	/	/	/	/	/
COc1ccc(NC(=O)c2cc(C)on2)cc1	i	i	0.12	i	i	i	/	/	/	/	/	/
O=C(c1cccc(-n2cccc2)c1)N1CCN(S(=O)(=O)c2c(F)cccc2F)CC1	i	i	-1.2	-6.1*	i	i	i	i	i	i	44%*	/
C[N+](C)(C)C/C=C1/COCO1	i	i	-0.01	-6.7*	i	i	/	/	/	/	i	/	TRPC4 sel inh 2=i;TRPC4 spec=0.5%*;HEK293 MPD ctr 2-1=i;HEK293 MPD ctr-1=0.3%*
O=C1Nc2ccccc2OC1CC(=O)N1CCN(c2cccc(C(F)(F)F)c2)CC1 (centres undefined)	i	i	0.24	-9.7*	i	i	/	/	/	/	i	i	TRPC4 sel inh 2=i;TRPC4 spec=i;HEK293 MPD ctr 2-1=i;HEK293 MPD ctr-1=i
COc1cc(/C=C/C(=O)CC(=O)/C=C/c2ccc(O)c(OC)c2)ccc1O	84*	i	-1.2	i	i	75*	+	i	380%*	i	i	524%*
Cc1cc(=O)n(Cc2ccccc2)c2ccccc12	i	i	-0.47	i	i	i	/	/	/	/	/	/
CCn1c2ccccc2c2cc(NC(C)=O)ccc21	i	i	1.5	i	i	i	/	/	/	/	/	/
